The source of these data is ChEMBL document CHEMBL1177835, “A note to the biological activity of benzoxazine derivatives containing the thioxo group” (Eur J Med Chem, 2010).

Series [1] concerns Mycobacterium kansasii. The series is described as follows: Antimycobacterial activity against Mycobacterium kansasii CNCTC My 235/80 after 14 days by microdilution method. The settings on record: CNCTC My 235/80, 336 h. In kind it is functional. The gist of the method: (§1)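 Dilution micromethod for MIC; compounds added to medium as DMSO solutions. Each strain also inoculated onto Löwenstein–Jensen medium to control inoculum sterility and growth. Strain 6509/96 is a clinical isolate; CNCTC strains from the Czech national type culture collection.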

The test system of series [2] is Mycobacterium kansasii. The experiment in a line: Antimycobacterial activity against Mycobacterium kansasii 6509/96 after 21 days by microdilution method. In kind it is functional. Conditions: 6509/96, 504 h. The gist of the method:
as §1
A general note: Dilution methods test growth across graded concentrations, often in twofold steps.

For series [3], the system named is Mycobacterium kansasii. The experiment in a line: Antimycobacterial activity against Mycobacterium kansasii CNCTC My 235/80 after 21 days by microdilution method. In kind it is functional. Conditions: CNCTC My 235/80, 504 h. Summed up:
as §1

The test system of the next series is HUVEC. The series is described as follows: Antiproliferative activity against HUVEC after 72 hrs by using methylene blue staining. In kind it is cell-based. Conditions: human. The gist of the method: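 HUVEC in culture medium with ultraglutamine, gentamicin, 10% heat-inactivated FBS, 37 °C. Harvested in log phase by trypsinization; about 10,000 cells/well. Compounds in DMSO, diluted in DMEM, incubated 72 h at 37 °C, 5% CO2. Cells then glutaraldehyde-fixed, stained with 0.05% methylene blue for 15 min, eluted with 0.33 N HCl, OD 660 nm. GI50 taken at 50% intersection versus untreated control.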

For the next series, the system named is K562. The series is described as follows: Antiproliferative activity against human K562 cells after 72 hrs by celltiter-blue assay. Format: functional, cell-based. Summed up:
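K-562 grown in RPMI 1640 with ultraglutamine, gentamicin, 10% heat-inactivated FBS at 37 °C; about 10,000 cells/well. Compounds dissolved in DMSO and diluted in DMEM, incubated 72 h at 37 °C, 5% CO2. Viability read by CellTiter-Blue resazurin reduction. GI50 taken where the dose-response curve crosses 50% of untreated control.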

The test system of series [4] is Mycobacterium tuberculosis. The experiment in a line: Antimycobacterial activity against Mycobacterium tuberculosis CNCTC My 331/88 after 14 days by microdilution method. Format: functional. Conditions: CNCTC My 331/88, 336 h. Summed up: (§2)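 MIC determined by a dilution micromethod. Strains came from the Czech National Collection of Type Cultures, Prague. Compounds were added to the medium as DMSO solutions. Each inoculum was also plated in parallel on Löwenstein–Jensen medium to check its sterility and growth. The M. avium strain is identical with ATCC 25291 and resistant to INH.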

Another series relates to HeLa. The series is described as follows: Cytotoxicity against human HeLa cells after 72 hrs by using methylene blue staining. In kind it is functional, cell-based. Summed up: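 HeLa cells in RPMI 1640 with supplements, preincubated 48 h without compound. Compound dilutions were then applied to subconfluent monolayers for 72 h at 37 °C, 5% CO2. Cells were glutaraldehyde-fixed, stained with 0.05% methylene blue, eluted with 0.33 N HCl and read at OD 660 nm. CC50 taken at 50% intersection versus negative control.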

Series [5] relates to Mycobacterium avium. The experiment in a line: Antimycobacterial activity against Mycobacterium avium CNCTC My 330/88 after 14 days by microdilution method. Format: functional. The settings on record: CNCTC My 330/88, 336 h. Summed up: as §2
Series [6] concerns Mycobacterium avium. The series is described as follows: Antimycobacterial activity against Mycobacterium avium CNCTC My 330/88 after 21 days by microdilution method. Format: functional. Conditions: CNCTC My 330/88, 504 h. The gist of the method: as §2
The subject of series [7] is Mycobacterium tuberculosis. The series is described as follows: Antimycobacterial activity against Mycobacterium tuberculosis CNCTC My 331/88 after 21 days by microdilution method. Format: functional. Conditions: CNCTC My 331/88, 504 h. Summed up:
as §2

Series [8] relates to Mycobacterium kansasii. The series is described as follows: Antimycobacterial activity against Mycobacterium kansasii 6509/96 after 14 days by microdilution method. Format: functional. The settings on record: 6509/96, 336 h. The gist of the method: as §1

≈ marks a conversion by molar mass, not a printed value.

The MIC is the least concentration at which growth counts as inhibited. Higher therefore signals a less susceptible organism.

Take `O=c1oc2ccccc2c(=S)n1Cc1ccc(Cl)c(Cl)c1`: the MIC in the series with Mycobacterium kansasii [1] amounted to 2 µM (≈ 0.676 µg/mL); in the series with Mycobacterium kansasii [2], 4 µM (≈ 1.35 µg/mL); in the series on Mycobacterium kansasii [3], 4 µM (≈ 1.35 µg/mL); in series [4], 1 µM (≈ 0.338 µg/mL); in the series on Mycobacterium avium [5] it was 1 µM (≈ 0.338 µg/mL); against Mycobacterium avium [6] it was 1 µM (≈ 0.338 µg/mL). The values for the MIC (in [7]; in the series with Mycobacterium kansasii [8]) were 1 µM (≈ 0.338 µg/mL) and 2 µM (≈ 0.676 µg/mL), respectively. The Activity result in the series on HUVEC, in the series on K562 and in the series with HeLa was “Toxic” each time.
As for `O=c1oc2ccccc2c(=S)n1Cc1ccccc1`, the MIC in the series on Mycobacterium kansasii [1] was 4 µM (≈ 1.08 µg/mL); in the series with Mycobacterium kansasii [2], 8 µM (≈ 2.15 µg/mL); with Mycobacterium kansasii [3], 8 µM (≈ 2.15 µg/mL); in series [4] it was 1 µM (≈ 0.269 µg/mL); in the series with Mycobacterium avium [5], 8 µM (≈ 2.15 µg/mL); against Mycobacterium avium [6], 8 µM (≈ 2.15 µg/mL). Also, the MIC in [7] was 2 µM (≈ 0.539 µg/mL); against Mycobacterium kansasii [8] it was 4 µM (≈ 1.08 µg/mL). The Activity entry with HUVEC, with K562 and in the series on HeLa was “Toxic” throughout.
As to `O=c1oc2ccc(Cl)cc2c(=S)n1Cc1ccc(Cl)c(Cl)c1`, the MIC in the series with Mycobacterium kansasii [1] is 62.5 µM (≈ 23.3 µg/mL); against Mycobacterium kansasii [2] it was 62.5 µM (≈ 23.3 µg/mL); with Mycobacterium kansasii [3], 62.5 µM (≈ 23.3 µg/mL); in series [4], 32 µM (≈ 11.9 µg/mL); against Mycobacterium avium [5], 62.5 µM (≈ 23.3 µg/mL); against Mycobacterium avium [6], 62.5 µM (≈ 23.3 µg/mL). Besides, the MIC turned out to be 32 µM (≈ 11.9 µg/mL) in series [7] and 62.5 µM (≈ 23.3 µg/mL) in the series with Mycobacterium kansasii [8]. In addition, the Activity result in the series on HUVEC, in the series with K562 and in the series with HeLa was “Toxic” each time.
